From ChEMBL document CHEMBL1154186, “Synthesis, kinase inhibitory potencies, and in vitro antiproliferative evaluation of new Pim kinase inhibitors” (J Med Chem, 2009)

What was measured:
[1] = target: Serine/threonine-protein kinase pim-1 (Homo sapiens) (UniProt P11309); assay: Inhibition of Pim-1 assessed as residual enzyme activity at 10 uM relative to untreated control
[2] = target: Serine/threonine-protein kinase pim-3 (Homo sapiens) (UniProt Q86V86); assay: Inhibition of Pim-3 assessed as residual enzyme activity at 10 uM relative to untreated control
[3] = target: Serine/threonine-protein kinase pim-2 (Homo sapiens) (UniProt Q9P1W9); assay: Inhibition of Pim-2 assessed as residual enzyme activity at 10 uM relative to untreated control
Sequence of Serine/threonine-protein kinase pim-2 (Homo sapiens) (Q9P1W9 whole entry, looked up): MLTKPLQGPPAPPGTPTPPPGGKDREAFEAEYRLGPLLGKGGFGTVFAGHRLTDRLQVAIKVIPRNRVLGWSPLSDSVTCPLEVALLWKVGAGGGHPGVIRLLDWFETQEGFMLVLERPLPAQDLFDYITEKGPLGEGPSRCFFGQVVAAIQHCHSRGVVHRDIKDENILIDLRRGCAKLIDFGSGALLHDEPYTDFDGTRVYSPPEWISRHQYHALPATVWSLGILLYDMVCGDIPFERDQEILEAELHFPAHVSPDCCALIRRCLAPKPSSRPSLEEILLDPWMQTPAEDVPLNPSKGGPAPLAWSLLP

[4] = target: Serine/threonine-protein kinase pim-2 (Homo sapiens) (UniProt Q9P1W9); assay: Inhibition of Pim-2 assessed as residual enzyme activity at 1 uM relative to untreated control
[5] = target: Serine/threonine-protein kinase pim-1 (Homo sapiens) (UniProt P11309); assay: Inhibition of Pim-1 assessed as residual enzyme activity at 1 uM relative to untreated control
[6] = target: Serine/threonine-protein kinase pim-3 (Homo sapiens) (UniProt Q86V86); assay: Inhibition of Pim-3 assessed as residual enzyme activity at 1 uM relative to untreated control
[7] = test system: PA-1; assay: Antiproliferative activity against human PA1 cells after 48 hrs by resazurin dye reduction assay; type: functional, cell-based; conditions: PA-1, 48 h
Method in brief: (§1)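 Cells (human fibroblast primary culture, or PC3, DU145 or PA1 cancer lines) were kept as monolayers in Glutamax MEM with Earle's salts, 10% FCS, pyruvate, nonessential amino acids and gentamicin, at 37 °C in 5% CO2. 5×10^3 cells/well adhered for 16 h, then had 48 h continuous drug exposure (20 mM DMSO stock). Resazurin 25 µg/mL for 1 h; fluorescence ex 530/em 590 nm. IC50 from blank-corrected concentration–survival curves versus control wells.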

[8] = test system: PC-3; assay: Antiproliferative activity against human PC3 cells after 48 hrs by resazurin dye reduction assay; type: functional, cell-based; conditions: PC-3, 48 h; method in brief: as §1
[9] = test system: DU-145; assay: Antiproliferative activity against human DU145 cells after 48 hrs by resazurin dye reduction assay; type: functional, cell-based; conditions: DU-145, 48 h; method in brief: as §1
[10] = Antiproliferative activity against human fibroblasts after 48 hrs by resazurin dye reduction assay; type: cell-based; conditions: Fibroblast; method in brief: as §1

Sequence of Serine/threonine-protein kinase pim-1 (Homo sapiens) (P11309 whole entry, looked up): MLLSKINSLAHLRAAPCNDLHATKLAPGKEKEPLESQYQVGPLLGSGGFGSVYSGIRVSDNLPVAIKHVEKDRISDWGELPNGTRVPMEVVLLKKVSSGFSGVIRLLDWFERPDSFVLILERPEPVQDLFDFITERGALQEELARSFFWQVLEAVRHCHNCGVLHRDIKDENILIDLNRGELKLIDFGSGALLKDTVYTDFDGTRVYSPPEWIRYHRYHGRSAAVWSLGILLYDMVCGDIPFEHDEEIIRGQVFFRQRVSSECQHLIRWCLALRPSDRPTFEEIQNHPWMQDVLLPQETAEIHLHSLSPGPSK

Structure (SMILES)	Activity [1]	Activity [2]	Activity [3]	Activity [4]	Activity [5]	Activity [6]	IC50 [7]	IC50 [8]	IC50 [9]	IC50 [10]
O=C(c1c[nH]c2c1ccc1c3ccccc3[nH]c12)C(F)(F)F	20%	7%	30%	54%	61%	20%	–	–	–	–
O=Cc1c[nH]c2c1ccc1c3cc(-c4ccc(F)cc4)ccc3[nH]c12	15%	15%	55%	72%	65%	54%	–	–	–	–
O=Cc1c[nH]c2c1ccc1c3cc(-c4ccc(C(F)(F)F)cc4)ccc3[nH]c12	28%	23%	52%	49%	79%	70%	–	–	–	–
O=Cc1c[nH]c2c1ccc1c3cc(Br)ccc3[nH]c12	6%	6%	53%	82%	31%	11%	2.8 µM	5.9 µM	12.2 µM	11 µM
O=Cc1c[nH]c2c1ccc1c3cc(-c4ccc(OC(F)(F)F)cc4)ccc3[nH]c12	29%	31%	70%	73%	68%	77%	–	–	–	–
CCN(CC)C(=O)/C(=N\O)c1c[nH]c2c1ccc1c3ccccc3[nH]c12	41%	21%	27%	62%	80%	74%	–	–	–	–
O=S(=O)(c1ccccc1)n1ccc2ccc3c4ccccc4[nH]c3c21	61%	64%	62%	65%	83%	102%	–	–	–	–
O=Cc1c[nH]c2c1ccc1c3cc(-c4ccc(-c5ccccc5)cc4)ccc3[nH]c12	39%	48%	70%	67%	69%	77%	–	–	–	–
O=Cc1c[nH]c2c1ccc1c3cc(-c4ccc(F)cc4F)ccc3[nH]c12	6%	6%	32%	59%	39%	26%	–	–	–	–
OCc1c[nH]c2c1ccc1c3ccccc3[nH]c12	28%	18%	47%	46%	72%	68%	–	–	–	–
COc1cccc(-c2ccc3[nH]c4c(ccc5c(C=O)c[nH]c54)c3c2)c1	17%	12%	31%	65%	64%	46%	–	–	–	–
Brc1ccc2[nH]c3c(ccc4cc[nH]c43)c2c1	12%	8%	46%	67%	69%	55%	–	–	–	–
NC(=O)c1c[nH]c2c1ccc1c3ccccc3[nH]c12	9%	9%	27%	–	–	–	–	–	–	–
OCCc1c[nH]c2c1ccc1c3ccccc3[nH]c12	35%	21%	50%	69%	90%	72%	–	–	–	–
O=Cc1c[nH]c2c1ccc1c3cc(-c4ccccc4)ccc3[nH]c12	16%	15%	53%	68%	60%	54%	–	–	–	–
